# Test results: ChEMBL document CHEMBL3124896, “Optimization of the lactam side chain of 7-azaindenoisoquinoline topoisomerase I inhibitors and mechanism of action studies in cancer cells” (2014)
# The source made the active and inactive calls. No cut-off for these calls is given here.
# Assays:
# UACC-62 = assay: Cytotoxicity against human UACC62 cells by SRB assay; assay type: functional
# SN12C = assay: Cytotoxicity against human SN12C cells by SRB assay; assay type: functional
# HOP-62 = assay: Cytotoxicity against human HOP62 cells by SRB assay; assay type: functional
# HCT-116 [1] = assay: Cytotoxicity against human HCT116 cells by SRB assay; assay type: functional
# DU-145 [2] = assay: Cytotoxicity against human DU145 cells by SRB assay; assay type: functional
# [3] = target: T1, DNA topoisomerase 1 (Homo sapiens) (UniProt P11387); assay: Inhibition of human recombinant topoisomerase 1 using radiolabeled DNA as substrate at 100 uM after 20 mins by SDS-PAGE
# T1 sequence (whole entry): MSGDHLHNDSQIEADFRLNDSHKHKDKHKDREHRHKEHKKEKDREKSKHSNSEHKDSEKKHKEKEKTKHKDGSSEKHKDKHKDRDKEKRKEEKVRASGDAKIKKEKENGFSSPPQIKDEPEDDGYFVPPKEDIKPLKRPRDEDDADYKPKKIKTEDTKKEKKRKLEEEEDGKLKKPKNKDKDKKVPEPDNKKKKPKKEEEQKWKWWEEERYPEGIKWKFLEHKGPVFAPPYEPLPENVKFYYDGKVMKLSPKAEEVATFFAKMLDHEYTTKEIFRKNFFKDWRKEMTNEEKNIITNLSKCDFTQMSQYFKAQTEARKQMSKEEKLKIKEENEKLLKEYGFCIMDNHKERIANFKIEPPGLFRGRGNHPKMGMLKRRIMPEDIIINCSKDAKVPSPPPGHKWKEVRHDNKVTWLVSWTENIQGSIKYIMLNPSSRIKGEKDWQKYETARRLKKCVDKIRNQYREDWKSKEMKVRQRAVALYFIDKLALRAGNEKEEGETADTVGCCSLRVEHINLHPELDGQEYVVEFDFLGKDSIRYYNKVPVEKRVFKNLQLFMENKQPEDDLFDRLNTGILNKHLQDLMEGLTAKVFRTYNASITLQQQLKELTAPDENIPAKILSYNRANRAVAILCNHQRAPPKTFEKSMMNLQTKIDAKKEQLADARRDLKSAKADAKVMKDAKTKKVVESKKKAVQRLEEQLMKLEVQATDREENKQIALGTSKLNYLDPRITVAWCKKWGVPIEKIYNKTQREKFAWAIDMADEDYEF
# In short: (§1)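 A 117 bp oligonucleotide was 3′-end-labelled with [α-32P]dGTP by Klenow fill-in. Reactions were stopped with 0.5% SDS and run on 20% denaturing polyacrylamide gels. Cleavage bands were scored visually on a semiquantitative scale.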
# HCT-116 [4] = assay: Cytotoxicity against human HCT116 cells after 72 hrs by MTT assay; assay type: functional; conditions: HCT-116, 72 h
# In short: (§2)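 Cells were seeded 24 h before dosing and exposed continuously for 72 h. Growth was read by colorimetric MTS assay and expressed relative to vehicle-treated controls set at 100. GI50 is the level giving 50% growth inhibition, from at least two independent determinations. HCT116 and siTop1 cells were kept in RPMI 1640/10% FBS with 100 μg/mL hygromycin; RC0.1 in RPMI 1640/10% FBS.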
# [5] = target: T1, DNA topoisomerase 1 (Homo sapiens); assay: Inhibition of human recombinant topoisomerase 1 in human HCT116 cells assessed as reversal of topoisomerase 1-DNA cleavage complex stabilization at 1 uM incubated for 1 hr followed by compound washout measured up to 6 hrs by DNA immunoblotting analysis; assay type: cell-based; conditions: HCT-116
# In short: (§3)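 10^6 HCT116 cells were treated with 1 μM for 1 h, and for reversal were held in drug-free medium for the set times. Cells were lysed with DNAzol and genomic DNA was isolated and sonicated. Serial dilutions were slot-blotted onto membranes and Top1–DNA complexes detected with the C21 anti-Top1 monoclonal antibody by immunoblotting (ICE method).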
# HCT-116 [6] = assay: Cell cycle arrest in human HCT116 cells assessed as accumulation at G2 phase at 1 uM incubated for 1 hr followed by compound washout measured after 6 to 48 hrs by propidium iodide staining-based FACS analysis; assay type: functional
# In short: (§4)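 HCT116 cells exposed to 1 μM drug for 1 h, then kept in drug-free medium for the stated times. Fixed cells were stained with propidium iodide and analysed by flow cytometry for DNA content histograms. Phase distributions were computed from the histograms.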
# [7] = target: T1, DNA topoisomerase 1 (Homo sapiens); assay: Inhibition of human recombinant topoisomerase 1 in human HCT116 cells assessed as DNA-protein cross linking at 1 uM incubated for 1 hr followed by compound washout measured after 1 hr; assay type: cell-based; conditions: HCT-116
# In short: (§5)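 In HCT116 cells, Top1 cleavage complexes were quantified as DNA–protein cross-links by alkaline elution, plotting the fraction of DNA retained on the filter against time. Persistence was read 1 h after drug removal. The negative control was untreated cells given 30 Gy irradiation to create strand breaks.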
# [8] = Resistance ratio of GI50 for vinblastine-resistant human KBV1 cells to GI50 for human KB 3.1 cells; assay type: functional
# [9] = Resistance ratio of GI50 for human mitoxantrone-resistant H460 cells to GI50 for human H460 cells; assay type: functional
# In short: (§6)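 Relative resistance = GI50 in the resistant subline divided by GI50 in the parental line. Both GI50s came from 72 h continuous-exposure MTS growth assays, each based on at least two independent determinations.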
# [10] = Cytotoxicity against human mitoxantrone-resistant H460 cells after 72 hrs by MTT assay; assay type: functional; conditions: NCI-H460, 72 h; in short: as §2
# [11] = Cytotoxicity against human RC0.1 cells after 72 hrs by MTT assay; assay type: functional; in short: as §2
# [12] = target: T1, DNA topoisomerase 1 (Homo sapiens); assay: Inhibition of human recombinant topoisomerase 1 in human HCT116 cells assessed as reversal of topoisomerase 1-DNA cleavage complex stabilization at 1 uM incubated for 1 hr followed by compound washout measured after 24 hrs by DNA immunoblotting analysis; assay type: cell-based; conditions: HCT-116; in short: as §3
# HCT-116 [13] = assay: Cell cycle arrest in human HCT116 cells at 1 uM after 1 hr by propidium iodide staining-based FACS analysis; assay type: functional; in short: as §4
# HCT-116 [14] = assay: Cell cycle arrest in human HCT116 cells assessed as accumulation at S phase at 1 uM incubated for 1 hr followed by compound washout measured after 3 hrs by propidium iodide staining-based FACS analysis; assay type: functional; in short: as §4
# DU-145 [15] = assay: Resistance ratio of GI50 for human RC0.1 cells to GI50 for human DU145 cells; assay type: functional; in short: as §6
# [16] = target: T1, DNA topoisomerase 1 (Homo sapiens); assay: Inhibition of human recombinant topoisomerase 1 in human HCT116 cells assessed as stabilization of topoisomerase 1-DNA cleavage complex at 1 uM after 1 hr by DNA immunoblotting analysis; assay type: cell-based; conditions: HCT-116; in short: as §3
# [17] = target: T1, DNA topoisomerase 1 (Homo sapiens); assay: Inhibition of human recombinant topoisomerase 1 using radiolabeled DNA as substrate after 20 mins by SDS-PAGE; in short: as §1
# HCT-116 [18] = assay: Induction of DNA damage in human HCT116 cells assessed as induction of histone gamma-H2AX level at 1 uM after 1 hr by flow cytometry
# [19] = Cytotoxicity against human H460 cells after 72 hrs by MTT assay; assay type: functional; conditions: NCI-H460, 72 h; in short: as §2
# [20] = Cytotoxicity against human KB 3.1 cells after 72 hrs by MTT assay; assay type: functional; conditions: KB 3-1, 72 h; in short: as §2
# [21] = Cytotoxicity against vinblastine-resistant human KBV1 cells after 72 hrs by MTT assay; assay type: functional; conditions: KB-V1, 72 h; in short: as §2
# HCT-116 [22] = assay: Cell cycle arrest in human HCT116 cells at 1 uM incubated for 1 hr followed by compound washout measured up to 1 hr by propidium iodide staining-based FACS analysis; assay type: functional; in short: as §4
# HCT-116 [23] = assay: Resistance ratio of GI50 for human HCT116 cells transfected with Top1-siRNA to GI50 for human HCT116 cells; assay type: functional; in short: as §6
# HCT-116 [24] = assay: Cytotoxicity against human HCT116 cells transfected with Top1-siRNA after 72 hrs by MTT assay; assay type: functional; conditions: HCT-116, 72 h; in short: as §2
# DU-145 [25] = assay: Cytotoxicity against human DU145 cells after 72 hrs by MTT assay; assay type: functional; conditions: DU-145, 72 h; in short: as §2
# [26] = target: T1, DNA topoisomerase 1 (Homo sapiens); assay: Inhibition of human recombinant topoisomerase 1 in human HCT116 cells assessed as DNA-protein cross linking at 1 uM after 1 hr; assay type: cell-based; conditions: HCT-116; in short: as §5
# [27] = target: T1, DNA topoisomerase 1 (Homo sapiens); assay: Inhibition of human recombinant topoisomerase 1 using radiolabeled DNA as substrate at 0.1 to 100 uM after 20 mins by SDS-PAGE
# In short: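 Baculovirus-purified human recombinant Top1 with ~2 nM of a 117 bp oligonucleotide, 3′-end-labeled with [α-32P]dGTP by Klenow fill-in. Drugs at 0.1, 1, 10, 100 μM; 25 °C, 20 min. Stopped with 0.5% SDS, run on 20% denaturing PAGE, phosphorimaged. Cleavage bands scored visually against camptothecin standard.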
# MCF7 = assay: Cytotoxicity against human MCF7 cells by SRB assay; assay type: functional
# OVCAR-3 = assay: Cytotoxicity against human OVCAR3 cells by SRB assay; assay type: functional
# SF-539 = assay: Cytotoxicity against human SF539 cells by SRB assay; assay type: functional
structure (smiles),measurement,setting,value
COc1cc2c3c(n(C)c(=O)c2cc1OC)-c1cc2c(cc1C3=O)OCO2,GI50,UACC-62,4.2 µM
same,GI50,SN12C,68 µM
same,GI50,HOP-62,1.3 µM
same,GI50,HCT-116 [1],35 µM
same,GI50,DU-145 [2],37 µM
same,inhibition,[3],Active
COc1cnc2c(c1)C(=O)c1c-2n(CCCN2CCOCC2)c(=O)c2cc([N+](=O)[O-])ccc12,GI50,HCT-116 [4],0.126 µM
same,inhibition,[5],Active
same,Activity,HCT-116 [6],Active
same,inhibition,[7],Active
same,RatioGI50,[8],0.74
same,RatioGI50,[9],5.25
same,GI50,[10],0.178 µM
same,GI50,[11],1.05 µM
same,inhibition,[12],Active
same,Activity,HCT-116 [13],Active
same,Activity,HCT-116 [14],Active
same,RatioGI50,DU-145 [15],7.41
same,inhibition,[16],Active
same,inhibition,[17],Active
same,Activity,HCT-116 [18],37.6%
same,GI50,[19],0.0339 µM
same,GI50,[20],0.562 µM
same,GI50,[21],0.417 µM
same,Activity,HCT-116 [22],Active
same,RatioGI50,HCT-116 [23],0.89
same,GI50,HCT-116 [24],0.112 µM
same,GI50,DU-145 [25],0.141 µM
same,inhibition,[26],Active
COc1cnc2c(c1)C(=O)c1c-2n(CCCNCCO)c(=O)c2cc([N+](=O)[O-])ccc12,GI50,UACC-62,< 0.01 µM
same,GI50,SN12C,< 0.01 µM
same,inhibition,[27],Active
same,GI50,MCF7,< 0.01 µM
same,GI50,HOP-62,< 0.01 µM
same,GI50,HCT-116 [1],< 0.01 µM
same,GI50,DU-145 [2],< 0.01 µM
same,GI50,OVCAR-3,0.035 µM
same,GI50,SF-539,0.014 µM
CC[C@@]1(O)C(=O)OCc2c1cc1n(c2=O)Cc2cc3c(CN(C)C)c(O)ccc3nc2-1 [TOPOTECAN],inhibition,[5],Active
same,RatioGI50,[9],>22.39
same,GI50,[10],> 1 µM
same,inhibition,[12],Active
same,inhibition,[16],Active
same,GI50,[19],0.0447 µM
CC[C@@]1(O)C(=O)OCc2c1cc1n(c2=O)Cc2cc3ccccc3nc2-1 [CAMPTOTHECIN],GI50,HCT-116 [4],0.0174 µM
same,GI50,[11],> 1 µM
same,GI50,MCF7,0.013 µM
same,Activity,HCT-116 [18],40.9%
same,GI50,HCT-116 [24],0.0355 µM
same,GI50,DU-145 [25],0.0182 µM
COc1cnc2c(c1)C(=O)c1c-2n(CCCN(C)CCO)c(=O)c2cc([N+](=O)[O-])ccc12,GI50,UACC-62,0.029 µM
same,GI50,SN12C,0.039 µM
same,inhibition,[27],Active
same,GI50,MCF7,0.013 µM
same,GI50,HOP-62,0.028 µM
same,GI50,HCT-116 [1],0.049 µM
same,GI50,DU-145 [2],0.036 µM
same,GI50,OVCAR-3,0.18 µM
same,GI50,SF-539,0.034 µM
COc1cccc2c1C(=O)c1c(O)c3c(c(O)c1C2=O)C[C@@](O)(C(=O)CO)C[C@@H]3O[C@H]1C[C@H](N)[C@H](O)[C@H](C)O1 [DOXORUBICIN],GI50,[20],0.676 µM
same,GI50,[21],> 1 µM
COc1cnc2c(c1)C(=O)c1c-2n(CCCN2CCOCC2)c(=O)c2cc(OC)c(OC)cc12,inhibition,[17],Active
